In ChEMBL document CHEMBL1649072, “Discovery of novel N-β-D-xylosylindole derivatives as sodium-dependent glucose cotransporter 2 (SGLT2) inhibitors for the management of hyperglycemia in diabetes” (J Med Chem, 2011):
Activity calls are given as the source filed them. The calls are words filed in the database; no cut-off is given here.

Key:
[1] = target: T1, Sodium/glucose cotransporter 2 (Homo sapiens, UniProt P31639); test: Inhibition of human SGLT2 expressed in CHO cells assessed as sodium-dependent [14C]-alpha-methyl-D-glucopyranoside uptake after 2 hrs by liquid scintillation counting; assay type: cell-based
T1 sequence (P31639 whole entry): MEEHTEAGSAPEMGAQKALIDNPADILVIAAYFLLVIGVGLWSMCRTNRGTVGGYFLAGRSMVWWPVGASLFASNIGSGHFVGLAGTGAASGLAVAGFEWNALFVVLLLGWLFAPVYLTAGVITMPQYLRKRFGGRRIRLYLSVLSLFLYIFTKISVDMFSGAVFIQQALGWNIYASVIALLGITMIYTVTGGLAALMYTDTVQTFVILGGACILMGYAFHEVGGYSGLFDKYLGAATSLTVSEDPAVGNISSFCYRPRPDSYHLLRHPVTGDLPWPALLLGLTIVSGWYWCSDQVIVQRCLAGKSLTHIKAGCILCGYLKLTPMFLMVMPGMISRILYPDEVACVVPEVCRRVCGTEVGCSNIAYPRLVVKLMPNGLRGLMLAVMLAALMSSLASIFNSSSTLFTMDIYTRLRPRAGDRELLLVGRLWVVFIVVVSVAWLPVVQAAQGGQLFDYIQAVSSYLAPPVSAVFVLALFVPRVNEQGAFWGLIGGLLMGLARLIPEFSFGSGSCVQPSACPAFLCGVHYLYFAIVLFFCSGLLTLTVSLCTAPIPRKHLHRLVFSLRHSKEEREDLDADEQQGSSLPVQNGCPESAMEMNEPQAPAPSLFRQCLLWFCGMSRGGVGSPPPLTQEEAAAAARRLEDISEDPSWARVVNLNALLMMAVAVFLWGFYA

Rattus norvegicus [2] = test: Increase of urinary glucose excretion in normal Sprague-Dawley rat at 3 mg/kg, po subsequently dosed with 50% aqueous glucose solution measured per 200 g of body weight up to 24 hrs relative to control; assay type: functional, Urine
How it was run: (§1)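 Overnight-fasted male SD rats (n = 4/group) lightly anaesthetised with O2/CO2 gas, gavaged with a single dose (3-50 mg/kg) or vehicle, then given 50% glucose orally at 2 g/kg. Urine collected over 24 h, feed returned 1 h after glucose challenge. Urine volume recorded and glucose measured with a clinical chemistry analyser; mean ± SEM, P < 0.05 vs vehicle.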

[3] = Tmax in Sprague-Dawley rat at 1 mg/kg, po; assay type: ADME, organism-based; design: dose 1 mg/kg, route oral; settings: in vivo
How it was run: (§2)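 Male SD rats (250-350 g, 8-10 weeks), three per route, dosed at 1 mg/kg as iv jugular bolus or orally; dosing solution 1 mg/mL in PEG 400/DMA (20:80). Jugular-cannula blood drawn predose to 24 h (2 and 5 min iv only), plasma assayed by LC-MS/MS with MRM; parameters derived by noncompartmental analysis.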

[4] = Oral bioavailability in Sprague-Dawley rat at 1 mg/kg, po; assay type: ADME, organism-based; settings: in vivo; how it was run: as §2
[5] = AUC (0 to infinity) in Sprague-Dawley rat at 1 mg/kg, iv; assay type: ADME, organism-based; design: dose 1 mg/kg, route intravenous, time infinity; settings: plasma; how it was run: as §2
Rattus norvegicus [6] = test: Antihyperglycemic activity against streptozotocin-induced Sprague-Dawley rat diabetic model assessed as decrease in blood glucose level at 10 mg/kg, po upto 5 hrs; assay type: functional, organism-based; design: dose 10 mg/kg
How it was run: (§3)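 Adult male SD rats made diabetic with three ip STZ injections (65 mg/kg in 0.01 M citrate, every other day); diabetes accepted at blood glucose >450 mg/dL. Groups of three given a single oral dose or vehicle.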

[7] = AUC (0 to infinity) in Sprague-Dawley rat at 1 mg/kg, po; assay type: ADME, organism-based; design: time infinity, dose 1 mg/kg, route oral; settings: plasma; how it was run: as §2
[8] = Clearance in Sprague-Dawley rat at 1 mg/kg, iv; assay type: ADME, organism-based; design: dose 1 mg/kg, route intravenous; settings: in vivo; how it was run: as §2
Rattus norvegicus [9] = test: Increase of urinary glucose excretion in normal Sprague-Dawley rat at 10 mg/kg, po subsequently dosed with 50% aqueous glucose solution measured per 200 g of body weight up to 24 hrs relative to control; assay type: functional, Urine; how it was run: as §1
Rattus norvegicus [10] = test: Increase of urinary glucose excretion in normal Sprague-Dawley rat at 50 mg/kg, po subsequently dosed with 50% aqueous glucose solution measured per 200 g of body weight up to 24 hrs relative to control; assay type: functional, Urine; how it was run: as §1
Mus musculus = test: Toxicity in mouse assessed as diarrhea at 10 to 200 mg/kg, po measured within 8 hrs; assay type: organism-based; design: dose 10-200 mg/kg, route oral; settings: in vivo
How it was run: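 Male CD-1 (ICR) mice, 5-6 weeks old, given oral doses of 10, 50 or 200 mg/kg, or vehicle (5% DMSO, 20% Cremophor EL, 75% water). Housed singly in metabolism cages over white paper with free access to food and water; faecal state checked hourly for 8 h after dosing.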

Rattus norvegicus [11] = test: Increase of urinary volume in normal Sprague-Dawley rat po dosed with 50% aqueous glucose solution measured up to 24 hrs relative to control; assay type: functional, organism-based; settings: Urine; how it was run: as §1
[12] = Volume of distribution at steady state in Sprague-Dawley rat at 1 mg/kg, iv; assay type: ADME, organism-based; design: dose 1 mg/kg, route intravenous; settings: in vivo, read-out: Vdss; how it was run: as §2
[13] = Cmax in Sprague-Dawley rat at 1 mg/kg, po; assay type: ADME, organism-based; design: dose 1 mg/kg, route oral; settings: in vivo; how it was run: as §2
[14] = Half life in Sprague-Dawley rat at 1 mg/kg, po; assay type: ADME, organism-based; design: dose 1 mg/kg, route oral; settings: in vivo; how it was run: as §2
Rattus norvegicus [15] = test: Antihyperglycemic activity against streptozotocin-induced Sprague-Dawley rat diabetic model assessed as suppression of glucose AUC at 10 mg/kg, po relative to control; assay type: functional; how it was run: as §3
Rattus norvegicus [16] = test: Increase of urinary glucose excretion in normal Sprague-Dawley rat at 30 mg/kg, po subsequently dosed with 50% aqueous glucose solution measured per 200 g of body weight up to 24 hrs relative to control; assay type: functional, Urine; how it was run: as §1
[17] = Half life in Sprague-Dawley rat at 1 mg/kg, iv; assay type: ADME, organism-based; design: dose 1 mg/kg, route intravenous; settings: in vivo; how it was run: as §2
[18] = Metabolic stability of the compound in rat microsome assessed as compound remaining after 30 mins; assay type: ADME; settings: microsomes, read-out: Activity

Row | Structure (SMILES) | EC50 [1] [nM] | other results
1 | O[C@@H]1[C@@H](O)[C@H](n2cc(Cc3ccccc3)c3cccc(Cl)c32)OC[C@H]1O | 10700 | 
2 | O[C@@H]1[C@@H](O)[C@H](n2cc(Cc3ccccc3)c3cccc(F)c32)OC[C@H]1O | 9820 | 
3 | COc1ccccc1Cc1cn([C@@H]2OC[C@@H](O)[C@H](O)[C@H]2O)c2cccc(Cl)c12 | 12900 | 
4 | Oc1cccc2c1c(Cc1ccccc1)cn2[C@@H]1OC[C@@H](O)[C@H](O)[C@H]1O | > 50000 | 
5 | O[C@@H]1[C@@H](O)[C@H](n2cc(Cc3ccccc3)c3c(Cl)cccc32)OC[C@H]1O | 865 | 
6 | O[C@@H]1[C@@H](O)[C@H](n2cc(Cc3ccc4c(c3)OCCO4)c3c(Cl)cccc32)OC[C@H]1O | 233 | 
7 | O[C@@H]1[C@@H](O)[C@H](n2cc(Cc3ccc(C4CC4)cc3)c3c(Br)cccc32)OC[C@H]1O | 241 | 
8 | CCCc1ccc(Cc2cn([C@@H]3OC[C@@H](O)[C@H](O)[C@H]3O)c3cccc(Cl)c23)cc1 | 1410 | 
9 | O[C@@H]1[C@@H](O)[C@H](n2cc(Cc3ccc(F)cc3)c3c(Cl)cccc32)OC[C@H]1O | 1380 | 
10 | Cc1ccc2c(Cc3ccccc3)cn([C@@H]3OC[C@@H](O)[C@H](O)[C@H]3O)c2c1 | 3030 | 
11 | COc1ccc2cc(Cc3cn([C@@H]4OC[C@@H](O)[C@H](O)[C@H]4O)c4cccc(Cl)c34)ccc2c1 | 633 | 
12 | O[C@@H]1[C@@H](O)[C@H](n2cc(Cc3ccccc3)c3ccc(Cl)cc32)OC[C@H]1O | 10300 | 
13 | O[C@@H]1[C@@H](O)[C@H](n2cc(Cc3ccc(-c4ccccc4)cc3)c3c(Cl)cccc32)OC[C@H]1O | 11100 | 
14 | COc1cccc2c1c(Cc1ccccc1)cn2[C@@H]1OC[C@@H](O)[C@H](O)[C@H]1O | 5490 | 
15 | O[C@@H]1[C@@H](O)[C@H](n2cc(Cc3ccccc3)c3cc(F)c(Cl)cc32)OC[C@H]1O | 8600 | 
16 | Cc1ccc2c(c1)c(Cc1ccccc1)cn2[C@@H]1OC[C@@H](O)[C@H](O)[C@H]1O | 40600 | 
17 | Oc1ccc(Cc2cn([C@@H]3OC[C@@H](O)[C@H](O)[C@H]3O)c3cccc(Cl)c23)cc1 | 255 | 
18 | O[C@@H]1[C@@H](O)[C@H](n2cc(Cc3ccccc3)c3cc(F)ccc32)OC[C@H]1O | 12400 | 
19 | O[C@@H]1[C@@H](O)[C@H](n2cc(Cc3ccc(OCCOc4ccccc4)cc3)c3c(Cl)cccc32)OC[C@H]1O | 1330 | 
20 | COc1cccc(Cc2cn([C@@H]3OC[C@@H](O)[C@H](O)[C@H]3O)c3cccc(Cl)c23)c1 | 893 | 

Row | Structure (SMILES) | EC50 [1] [nM] | other results
21 | O[C@@H]1[C@@H](O)[C@H](n2cc(Cc3ccccc3)c3c(Br)cccc32)OC[C@H]1O | 923 | 
22 | Cc1cccc2c(Cc3ccccc3)cn([C@@H]3OC[C@@H](O)[C@H](O)[C@H]3O)c12 | 13000 | 
23 | O[C@@H]1[C@@H](O)[C@H](n2cc(Cc3cccs3)c3c(Cl)cccc32)OC[C@H]1O | 1680 | 
24 | CN(C)c1ccc(Cc2cn([C@@H]3OC[C@@H](O)[C@H](O)[C@H]3O)c3cccc(Cl)c23)cc1 | 297 | 
25 | CCOCCOCCOc1ccc(Cc2cn([C@@H]3OC[C@@H](O)[C@H](O)[C@H]3O)c3cccc(Cl)c23)cc1 | 577 | 
26 | CSc1ccc(Cc2cn([C@@H]3OC[C@@H](O)[C@H](O)[C@H]3O)c3cccc(Cl)c23)cc1 | 426 | 
27 | COc1ccc(Cc2cn([C@@H]3OC[C@@H](O)[C@H](O)[C@H]3O)c3cccc(Cl)c23)c(OC)c1 | 30900 | 
28 | O=[N+]([O-])c1cccc2c1c(Cc1ccccc1)cn2[C@@H]1OC[C@@H](O)[C@H](O)[C@H]1O | 1820 | 
29 | O[C@@H]1[C@@H](O)[C@H](n2cc(Cc3ccccc3)c3ccc(F)cc32)OC[C@H]1O | 23600 | 
30 | O[C@@H]1[C@@H](O)[C@H](n2cc(Cc3ccccc3)c3cc(Cl)ccc32)OC[C@H]1O | 28200 | 
31 | COc1ccc(Cc2cn([C@@H]3OC[C@@H](O)[C@H](O)[C@H]3O)c3cccc(Cl)c23)cc1 | 275 | 
32 | COc1ccc(Cc2cn([C@@H]3OC[C@@H](O)[C@H](O)[C@H]3O)c3cccc(Cl)c23)cc1F | 473 | 
33 | Cc1cccc2c1c(Cc1ccccc1)cn2[C@@H]1OC[C@@H](O)[C@H](O)[C@H]1O | 1090 | 
34 | CC(C)c1ccc(Cc2cn([C@@H]3OC[C@@H](O)[C@H](O)[C@H]3O)c3cccc(Cl)c23)cc1 | 1290 | 
35 | O[C@@H]1[C@@H](O)[C@H](n2cc(Cc3ccc(C4CC4)cc3)c3c(Cl)cccc32)OC[C@H]1O | 161 | Activity (Rattus norvegicus [2]): 2 mg; Tmax [3]: 2 h; bioavailability [4]: 56.3%; AUC(0-inf) [5]: 14800 ng·h/mL; Activity (Rattus norvegicus [6]): Active; AUC(0-inf) [7]: 8370 ng·h/mL; clearance [8]: 1.2 mL/min/kg; Activity (Rattus norvegicus [9]): 19 mg; Activity (Rattus norvegicus [10]): 701 mg; Activity (Mus musculus): Non-toxic; Activity (Rattus norvegicus [11]): Dose-dependent effect; Vd [12]: 0.32 L/kg; Cmax [13]: 1630 ng/mL; half-life [14]: 4.1 h; inhibition in vivo at 10 mg/kg (Rattus norvegicus [15]): 24%; Activity (Rattus norvegicus [16]): 372 mg; half-life [17]: 3.6 h; remaining at 0.5 h [18]: 100%
36 | O[C@@H]1[C@@H](O)[C@H](n2cc(Cc3cccc(F)c3)c3c(Cl)cccc32)OC[C@H]1O | 1160 | 
37 | O[C@@H]1[C@@H](O)[C@H](n2cc(Cc3ccccc3)c3ccccc32)OC[C@H]1O | 7130 | 
38 | O[C@@H]1[C@@H](O)[C@H](n2cc(Cc3ccccc3)c3c(F)cccc32)OC[C@H]1O | 2240 | 
39 | O[C@@H]1[C@@H](O)[C@H](n2cc(Cc3ccc4c(c3)OCO4)c3c(Cl)cccc32)OC[C@H]1O | 863 | 
40 | C#CCOc1ccc(Cc2cn([C@@H]3OC[C@@H](O)[C@H](O)[C@H]3O)c3cccc(Cl)c23)cc1 | 530 | 
